Data published in ChEMBL document CHEMBL4433216, “Discovery of Stereospecific PARP-1 Inhibitor Isoindolinone NMS-P515” (ACS Med Chem Lett, 2019).
Values after ≈ are worked out from the molar mass of the structure shown.

Assays:
[1] = target: T1, Protein mono-ADP-ribosyltransferase PARP3 (Homo sapiens, UniProt Q9Y6F1); assay: Displacement of fluorescent probe from human recombinant His/GST-tagged PARP3 by fluorescent polarization assay
T1 sequence (Q9Y6F1 whole entry): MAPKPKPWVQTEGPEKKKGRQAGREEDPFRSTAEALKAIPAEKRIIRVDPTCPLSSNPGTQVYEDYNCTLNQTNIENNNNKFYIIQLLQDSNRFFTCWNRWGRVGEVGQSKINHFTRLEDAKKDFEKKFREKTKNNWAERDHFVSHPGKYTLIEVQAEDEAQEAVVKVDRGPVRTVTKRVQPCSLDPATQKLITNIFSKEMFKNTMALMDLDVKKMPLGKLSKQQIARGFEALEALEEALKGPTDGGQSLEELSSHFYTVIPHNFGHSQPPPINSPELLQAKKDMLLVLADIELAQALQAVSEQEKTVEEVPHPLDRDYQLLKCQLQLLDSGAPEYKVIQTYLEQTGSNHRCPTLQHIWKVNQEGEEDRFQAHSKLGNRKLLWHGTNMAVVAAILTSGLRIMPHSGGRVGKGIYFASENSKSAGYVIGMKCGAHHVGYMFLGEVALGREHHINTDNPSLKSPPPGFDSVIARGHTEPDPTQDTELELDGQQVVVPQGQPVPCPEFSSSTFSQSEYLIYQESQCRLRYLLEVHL
In short: (§1)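 Fluorescence polarization displacement assay measuring probe displacement from each ARTD enzyme. Results expressed as K_D.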

[2] = target: T2, Poly [ADP-ribose] polymerase 1 (Homo sapiens, UniProt P09874); assay: Displacement of fluorescent probe from human recombinant full length His-tagged PARP1 by fluorescent polarization assay
[3] = Half life in Balb Nu/Nu mouse at 10 mg/kg, po measured upto 24 hrs by HPLC-MS-MS analysis; type: ADME, organism-based; settings: in vivo
[4] = Permeability of the compound in pH 7.4 HBSS buffer assessed as percentage remained in membrane at 10 uM incubated for 4 hrs by LC-MS/MS based PAMPA method; type: ADME; settings: pH 7.4, 4 h
[5] = Permeability of the compound in pH 7.4 HBSS at 10 uM incubated for 4 hrs by LC-MS/MS based PAMPA method; type: ADME; settings: read-out: permeability
[6] = Oral bioavailability in Balb Nu/Nu mouse at 10 mg/kg measured upto 24 hrs by HPLC-MS-MS analysis; type: ADME, organism-based; settings: in vivo
In short: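 Oral PK in Harlan Nu/Nu mice, n = 3 per study, dosed per os at 10 mg/kg as a 0.5% methocel suspension. Bioavailability derived from oral versus iv exposure (AUC∞), with iv dosing in the same mouse strain.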

[7] = target: T3, Poly [ADP-ribose] polymerase tankyrase-1 (Homo sapiens, UniProt O95271); assay: Displacement of fluorescent probe from human recombinant His-tagged TNKS1 catalytic domain (1091-1325 residues) by fluorescent polarization assay; in short: as §1
T3 sequence (O95271 whole entry): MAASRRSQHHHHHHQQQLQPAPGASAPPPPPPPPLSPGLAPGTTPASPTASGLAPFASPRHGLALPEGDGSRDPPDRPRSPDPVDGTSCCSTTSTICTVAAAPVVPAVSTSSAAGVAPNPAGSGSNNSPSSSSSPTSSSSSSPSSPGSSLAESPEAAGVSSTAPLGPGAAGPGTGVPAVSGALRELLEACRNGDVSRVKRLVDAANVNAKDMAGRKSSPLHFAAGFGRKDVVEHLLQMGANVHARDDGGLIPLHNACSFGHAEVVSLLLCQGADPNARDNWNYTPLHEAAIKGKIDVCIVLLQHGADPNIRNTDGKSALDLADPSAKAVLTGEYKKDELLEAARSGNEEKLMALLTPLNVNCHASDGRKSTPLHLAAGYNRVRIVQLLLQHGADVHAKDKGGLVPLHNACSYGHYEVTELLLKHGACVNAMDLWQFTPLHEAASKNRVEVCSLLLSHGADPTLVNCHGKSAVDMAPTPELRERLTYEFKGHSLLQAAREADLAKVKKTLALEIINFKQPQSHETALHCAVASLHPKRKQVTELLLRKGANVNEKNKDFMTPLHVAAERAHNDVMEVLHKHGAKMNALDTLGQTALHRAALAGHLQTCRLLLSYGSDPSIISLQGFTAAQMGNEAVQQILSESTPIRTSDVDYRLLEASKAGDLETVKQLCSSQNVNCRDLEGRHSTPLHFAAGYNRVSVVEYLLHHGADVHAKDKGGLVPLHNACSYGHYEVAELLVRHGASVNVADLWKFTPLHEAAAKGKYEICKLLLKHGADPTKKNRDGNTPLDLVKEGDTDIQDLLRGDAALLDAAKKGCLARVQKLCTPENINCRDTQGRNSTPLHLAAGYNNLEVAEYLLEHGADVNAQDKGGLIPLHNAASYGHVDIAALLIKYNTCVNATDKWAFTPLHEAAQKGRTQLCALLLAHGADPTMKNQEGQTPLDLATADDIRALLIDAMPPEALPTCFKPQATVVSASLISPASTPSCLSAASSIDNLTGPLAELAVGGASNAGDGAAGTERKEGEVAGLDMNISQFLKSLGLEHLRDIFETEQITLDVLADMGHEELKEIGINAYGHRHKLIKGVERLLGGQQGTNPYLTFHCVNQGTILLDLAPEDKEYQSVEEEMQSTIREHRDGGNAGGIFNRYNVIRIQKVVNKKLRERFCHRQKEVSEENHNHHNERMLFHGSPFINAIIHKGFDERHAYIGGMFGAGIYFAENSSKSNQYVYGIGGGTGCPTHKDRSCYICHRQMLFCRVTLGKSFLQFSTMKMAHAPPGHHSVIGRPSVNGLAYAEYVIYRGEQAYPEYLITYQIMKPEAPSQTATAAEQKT

in vitro [8] = assay: in vitro; parameters: dose or concentration left out as unconfirmed; settings: rat, hepatocytes
[9] = Cmax in Balb Nu/Nu mouse at 10 mg/kg, po measured upto 24 hrs by HPLC-MS-MS analysis; type: ADME, organism-based; parameters: dose 10 mg/kg, route oral; settings: in vivo
in vitro [10] = assay: in vitro; parameters: dose or concentration left out as unconfirmed; settings: human, liver microsomes
[11] = target: Poly [ADP-ribose] polymerase 2 (Homo sapiens, UniProt Q9UGN5); assay: Displacement of fluorescent probe from human recombinant full length His-tagged PARP2 by fluorescent polarization assay; in short: as §1
in vitro [12] = settings: mouse, plasma
CAPAN-1 [13] = assay: animal or person; settings: Mus musculus, CAPAN-1, po, 288 h, read-out: GI
Cytochrome P450 2D6 = Cytochrome P450 2D6 (Homo sapiens, UniProt P10635); assay: Inhibition of CYP2D6 (unknown origin); type: ADME
In short: (§2)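 Screen of eight P450 cytochrome isoforms, with IC50 determined for each isoform.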

Cytochrome P450 2B6 = target: T4, Cytochrome P450 2B6 (Homo sapiens, UniProt P20813); assay: Inhibition of CYP2B6 (unknown origin); type: ADME; in short: as §2
T4 sequence (P20813 whole entry): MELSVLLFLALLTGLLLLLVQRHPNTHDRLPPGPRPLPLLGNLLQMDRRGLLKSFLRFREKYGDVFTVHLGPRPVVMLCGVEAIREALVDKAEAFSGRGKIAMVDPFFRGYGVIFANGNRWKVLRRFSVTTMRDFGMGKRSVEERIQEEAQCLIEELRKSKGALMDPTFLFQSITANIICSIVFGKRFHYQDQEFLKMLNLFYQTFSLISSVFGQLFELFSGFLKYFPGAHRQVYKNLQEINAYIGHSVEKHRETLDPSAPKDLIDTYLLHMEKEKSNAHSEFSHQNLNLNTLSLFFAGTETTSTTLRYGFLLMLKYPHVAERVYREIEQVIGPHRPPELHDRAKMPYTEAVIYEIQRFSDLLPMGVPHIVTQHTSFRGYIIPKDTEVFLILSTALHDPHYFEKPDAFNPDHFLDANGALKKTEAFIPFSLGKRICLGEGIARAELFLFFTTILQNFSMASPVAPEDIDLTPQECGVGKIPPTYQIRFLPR

[14] = Toxicity in human Capan1 cells xenografted Balb athymic Nu/Nu mouse assessed as maximum weight loss at 80 mg/kg, po qd administered for 12 days; type: organism-based; settings: in vivo, 288 h
In short: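 BRCA-2 mutated Capan-1 pancreatic xenograft. The PARP-1 inhibitor was given orally as a methocel suspension at 80 mg/kg once daily for 12 days. Read-outs were maximal tumor growth inhibition and maximum body weight loss.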

[15] = AUC (0 to infinity) in Balb Nu/Nu mouse at 10 mg/kg, iv measured upto 24 hrs by HPLC-MS-MS analysis; type: ADME, organism-based; parameters: dose 10 mg/kg, time infinity, route intravenous; settings: in vivo
[16] = Toxicity in human Capan1 cells xenografted Balb athymic Nu/Nu mouse assessed as maximum body weight loss at 80 mg/kg, po qd administered for 12 days co-treated with 62.5 mg/kg, iv qd temozolomide for 5 days starting from day 3; settings: in vivo
[17] = target: T2, Poly [ADP-ribose] polymerase 1; assay: Binding affinity to human recombinant His/GST-tagged PARP1 catalytic domain (655-end residues) by surface plasma resonance method
[18] = Half life in Balb Nu/Nu mouse at 10 mg/kg, iv measured upto 24 hrs by HPLC-MS-MS analysis; type: ADME, organism-based; settings: in vivo
[19] = Solubility in pH 7 ammonium acetate buffer by LC-MS/MS analysis; type: physicochemical
[20] = Cmax in Balb Nu/Nu mouse at 10 mg/kg, iv measured upto 24 hrs by HPLC-MS-MS analysis; type: ADME, organism-based; parameters: dose 10 mg/kg, route intravenous; settings: in vivo
[21] = AUC (0 to infinity) in Balb Nu/Nu mouse at 10 mg/kg, po measured upto 24 hrs by HPLC-MS-MS analysis; type: ADME, organism-based; parameters: dose 10 mg/kg, route oral, time infinity; settings: in vivo
[22] = target: T2, Poly [ADP-ribose] polymerase 1; assay: Inhibition of PARP1 in human HeLa cells assessed as reduction in H2O2-induced PAR formation incubated for 30 mins followed by H2O2 addition for 15 mins by immunocytochemistry analysis; type: cell-based
[23] = Cmax in Balb Nu/Nu mouse at 5 mg/kg, iv measured upto 24 hrs by HPLC-MS-MS analysis; type: ADME, organism-based; parameters: dose 5 mg/kg, route intravenous; settings: in vivo
in vivo = settings: Balb Nu/Nu, mouse, iv, 5 mg/kg
[24] = AUC (0 to infinity) in Balb Nu/Nu mouse at 5 mg/kg, iv measured upto 24 hrs by HPLC-MS-MS analysis; type: ADME, organism-based; parameters: dose 5 mg/kg, time infinity, route intravenous; settings: in vivo
[25] = Half life in Balb Nu/Nu mouse at 5 mg/kg, iv measured upto 24 hrs by HPLC-MS-MS analysis; type: ADME, organism-based; settings: in vivo
[26] = Toxicity in human Capan1 cells xenografted Balb athymic Nu/Nu mouse assessed as maximum weight loss at 62.5 mg/kg, iv qd for 5 days; type: organism-based; settings: in vivo, 120 h
In short: (§3)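 Capan-1 pancreatic xenograft. Temozolomide was given alone at 62.5 mg/kg iv once daily for 5 days. Maximal tumor growth inhibition and maximum body weight loss were recorded.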

CAPAN-1 [27] = assay: Antitumor activity against human Capan1 cells xenografted in Balb athymic Nu/Nu mouse assessed as maximal tumor growth inhibition at 62.5 mg/kg, iv qd for 5 days; type: functional; settings: CAPAN-1, iv, 120 h, read-out: TGI; in short: as §3

T2 sequence (P09874 whole entry): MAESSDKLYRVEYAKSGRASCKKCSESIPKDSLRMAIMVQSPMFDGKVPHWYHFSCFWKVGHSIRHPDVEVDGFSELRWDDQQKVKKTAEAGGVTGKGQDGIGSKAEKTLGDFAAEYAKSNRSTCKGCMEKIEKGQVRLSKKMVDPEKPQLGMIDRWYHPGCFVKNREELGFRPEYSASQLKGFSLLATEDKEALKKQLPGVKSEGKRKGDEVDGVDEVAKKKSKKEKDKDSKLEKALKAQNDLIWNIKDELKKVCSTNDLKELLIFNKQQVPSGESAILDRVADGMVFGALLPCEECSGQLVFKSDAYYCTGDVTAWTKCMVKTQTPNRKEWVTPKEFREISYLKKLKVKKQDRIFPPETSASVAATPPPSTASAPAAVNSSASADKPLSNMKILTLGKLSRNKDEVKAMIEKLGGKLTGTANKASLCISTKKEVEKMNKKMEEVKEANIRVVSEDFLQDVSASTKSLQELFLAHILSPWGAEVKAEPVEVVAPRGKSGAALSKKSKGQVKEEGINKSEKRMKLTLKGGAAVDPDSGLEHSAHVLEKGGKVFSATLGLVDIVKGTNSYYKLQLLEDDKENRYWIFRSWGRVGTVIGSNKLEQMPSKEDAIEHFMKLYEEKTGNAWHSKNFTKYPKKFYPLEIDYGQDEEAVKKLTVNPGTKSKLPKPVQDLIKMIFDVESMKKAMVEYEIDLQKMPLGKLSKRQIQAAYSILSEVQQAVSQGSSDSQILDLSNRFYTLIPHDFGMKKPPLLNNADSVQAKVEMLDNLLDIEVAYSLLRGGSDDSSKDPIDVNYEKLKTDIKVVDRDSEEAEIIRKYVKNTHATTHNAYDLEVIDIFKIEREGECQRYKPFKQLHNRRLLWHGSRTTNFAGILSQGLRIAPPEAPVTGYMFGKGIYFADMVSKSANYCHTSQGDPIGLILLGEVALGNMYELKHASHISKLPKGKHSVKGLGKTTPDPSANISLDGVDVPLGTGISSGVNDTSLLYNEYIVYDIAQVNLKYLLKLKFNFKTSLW
Cytochrome P450 2D6, sequence (P10635 whole entry, canonical isoform): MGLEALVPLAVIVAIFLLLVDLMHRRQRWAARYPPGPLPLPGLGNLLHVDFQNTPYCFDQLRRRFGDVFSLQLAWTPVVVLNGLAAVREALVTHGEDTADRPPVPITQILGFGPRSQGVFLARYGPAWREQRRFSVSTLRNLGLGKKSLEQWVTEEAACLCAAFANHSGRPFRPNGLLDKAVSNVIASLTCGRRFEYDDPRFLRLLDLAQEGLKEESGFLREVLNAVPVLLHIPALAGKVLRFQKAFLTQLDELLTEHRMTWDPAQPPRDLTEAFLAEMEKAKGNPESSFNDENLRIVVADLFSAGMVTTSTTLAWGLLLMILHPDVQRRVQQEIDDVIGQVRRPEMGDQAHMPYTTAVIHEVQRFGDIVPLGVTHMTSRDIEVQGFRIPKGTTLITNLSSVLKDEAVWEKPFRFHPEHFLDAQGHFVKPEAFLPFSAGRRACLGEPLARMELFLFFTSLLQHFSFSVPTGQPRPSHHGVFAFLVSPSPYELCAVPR
Poly [ADP-ribose] polymerase 2, sequence (Q9UGN5 whole entry): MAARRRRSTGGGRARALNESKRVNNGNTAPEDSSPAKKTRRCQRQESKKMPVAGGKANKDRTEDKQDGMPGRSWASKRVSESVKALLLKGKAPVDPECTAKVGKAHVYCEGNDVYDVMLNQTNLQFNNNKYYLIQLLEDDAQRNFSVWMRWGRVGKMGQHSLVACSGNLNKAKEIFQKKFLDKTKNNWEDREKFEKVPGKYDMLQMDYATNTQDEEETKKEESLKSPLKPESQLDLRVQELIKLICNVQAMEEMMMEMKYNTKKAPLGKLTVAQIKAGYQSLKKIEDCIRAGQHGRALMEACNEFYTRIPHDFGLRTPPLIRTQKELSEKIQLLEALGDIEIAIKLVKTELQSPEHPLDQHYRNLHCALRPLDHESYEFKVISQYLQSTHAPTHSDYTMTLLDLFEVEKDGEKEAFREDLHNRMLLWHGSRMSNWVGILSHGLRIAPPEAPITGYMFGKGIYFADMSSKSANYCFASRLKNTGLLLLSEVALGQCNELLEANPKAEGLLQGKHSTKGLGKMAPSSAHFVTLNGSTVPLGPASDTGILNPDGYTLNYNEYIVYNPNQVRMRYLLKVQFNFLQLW

SMILES	Kd [1] [nM]	Kd [2] [nM]	half-life [3] [h]	permeability [4] [%]	Papp at 4 h, 10 µM [5] [×10⁻⁶ cm/s]	bioavailability [6] [%]	Kd [7] [nM]	CLint scaled at 1.5 h (in vitro [8]) [mL/min/kg]	Cmax [9] [nM]	CLint scaled at 0.5 h (in vitro [10]) [mL/min/kg]	Kd [11] [nM]	fraction unbound (in vitro [12])	IC50 (Cytochrome P450 2D6) [nM]	IC50 (Cytochrome P450 2B6) [nM]	Kd [17] [nM]	solubility [19] [µM]	AUC(0-inf) [21] [µM·h]	IC50 [22] [nM]	other results
C[C@H]1c2cccc(C(N)=O)c2C(=O)N1C1CCN(C2CCCCC2)CC1	> 10000	< 30	2.6	0	27.3	78.3	> 10000	5	1400	5	> 10000	0.13	> 31000	> 31000	16	> 225	4.9	27	inhibition in vivo at 80 mg/kg (CAPAN-1 [13]): 48%; Activity [14]: 6%; AUC(0-inf) [15]: 8.2 µM·h; Activity [16]: 17%; half-life [18]: 2.1 h; Cmax [20]: 4900 nM
C[C@@H]1c2cccc(C(N)=O)c2C(=O)N1C1CCN(C2CCCCC2)CC1	–	1320	–	–	–	–	–	–	–	–	–	–	–	–	1760	–	–	162	–
Cn1nnc2c(C(N)=O)ncn2c1=O [TEMOZOLOMIDE]	–	–	–	–	–	–	–	–	–	–	–	–	–	–	–	–	–	–	Activity [26]: 8%; inhibition in vivo at 62.5 mg/kg (CAPAN-1 [27]): 46%

The next lines start with results.

Kd [1] [nM]	Kd [2] [nM]	half-life [3] [h]	permeability [4] [%]	Papp at 4 h, 10 µM [5] [×10⁻⁶ cm/s]	bioavailability [6] [%]	Kd [7] [nM]	CLint scaled at 1.5 h (in vitro [8]) [mL/min/kg]	Cmax [9] [nM]	CLint scaled at 0.5 h (in vitro [10]) [mL/min/kg]	Kd [11] [nM]	fraction unbound (in vitro [12])	IC50 (Cytochrome P450 2D6) [nM]	IC50 (Cytochrome P450 2B6) [nM]	Kd [17] [nM]	solubility [19] [µM]	AUC(0-inf) [21] [µM·h]	IC50 [22] [nM]	SMILES	other results
–	–	–	–	–	–	–	–	–	–	–	–	–	–	–	–	–	640	CC1c2cc(F)cc(C(N)=O)c2C(=O)N1C1CCN(C2CCCCC2)CC1 (racemic)	–
> 10000	< 30	3.1	8	39.4	100	> 10000	5	2500	5	> 10000	0.05	600	4900	–	140 (≈ 49.8 µg/mL)	13.5	50	CC1c2cccc(C(N)=O)c2C(=O)N1C1CCN(C2CCCCC2)CC1 (racemic)	Cmax [23]: 2500 nM; Vd at 24 h (in vivo): 3.6 L/kg; AUC(0-inf) [24]: 6.3 µM·h; half-life [25]: 1.8 h
